This note sets out measurements from ChEMBL document CHEMBL1135477, “Antifungal agents. 10. New derivatives of 1-[(aryl)[4-aryl-1H-pyrrol-3-yl]methyl]-1H-imidazole, synthesis, anti-candida activity, and quantitative structure-analysis relationship studies” (J Med Chem, 2002).

Assay type in all cases: functional
The test system of series [1] is Candida albicans. Put plainly: IIn vitro antifungal activity against 40 strains of Candida albicans at pH 7.2; minimum inhibitory concentration (range is from 2 to 64). The method, boiled down: (§1)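 Broth serial-dilution MIC against 40 clinical C. albicans isolates from hospitalized patients, grown in Sabouraud broth at pH 7.2 or 5.8. Cells were pre-grown 18 h at 37 °C, inoculated at 10³/mL, and read at 24 h, 37 °C. Doubling dilutions ran 0.25–256 μg/mL from a DMSO/water solution. MIC was the lowest concentration with no visible growth against a DMSO/water blank.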

For series [2], the system named is Candida. Briefly: Tested in vitro for antifungal activity against Candida species. at pH 5.8 (range is from 8 to 256). The essentials: (§2)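 Liquid serial-dilution MIC against 3 freshly isolated clinical Candida strains (two C. glabrata, one C. krusei) in Sabouraud broth at pH 7.2 or 5.8. Inoculum was 10³/mL after 18 h pre-culture at 37 °C, read at 24 h, 37 °C. Range was 0.25–256 μg/mL. Endpoint was no visible growth versus a DMSO/water blank.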

Series [3] deals with Candida. Briefly: Tested in vitro for antifungal activity against Candida species. at pH 5.8. The essentials:
as §2

Series [4] relates to Candida. Briefly: Tested in vitro for antifungal activity against Candida species. at pH 5.8 (percent of resistant species at 256 ug/mL). The method, boiled down:
(§3)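 Broth serial-dilution test in Sabouraud broth at pH 7.2 or 5.8, against 3 fresh clinical non-albicans isolates (two C. glabrata, one C. krusei). Inocula were 10³/mL, pre-grown 18 h at 37 °C. Compound was twofold-diluted over 0.25–256 µg/mL and read at 24 h, 37 °C for visible growth.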

Series [5] relates to Candida. Briefly: Tested In vitro for antifungal activity against Candida species. at pH 7.2; (percent of resistant species at 256 ug/mL). The essentials:
as §3

Series [6] concerns Candida. Put plainly: Tested In vitro for antifungal activity against Candida species. at pH 7.2. The method, boiled down:
as §2

The subject of series [7] is Candida albicans. Put plainly: In vitro antifungal activity against 40 strains of Candida albicans at pH 5.8. The essentials: as §1
The subject of series [8] is Candida albicans. Briefly: In vitro antifungal activity against 40 strains of Candida albicans at pH 7.2. The method, boiled down: as §1
The subject of series [9] is Candida albicans. Briefly: In vitro antifungal activity against 40 strains of Candida albicans at pH 7.2; (percent of resistant species at 256 ug/mL). The method, boiled down:
(§4)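 Broth serial-dilution test in Sabouraud broth at pH 7.2 or 5.8, against 40 fresh clinical C. albicans isolates from hospitalized patients. Inocula were 10³/mL, pre-grown 18 h at 37 °C in Sabouraud dextrose broth. Compound from a DMSO/water stock was twofold-diluted over 0.25–256 µg/mL. Visible growth was read at 24 h, 37 °C.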

Series [10] concerns Candida albicans. Briefly: In vitro antifungal activity against 40 strains of Candida albicans at pH 5.8; (percent of resistant species at 256 ug/mL). The method, boiled down:
as §4

For series [11], the system named is Candida. Briefly: Tested In vitro for antifungal activity against Candida species. at pH 7.2; (range is from 1 to 32). The method, boiled down: as §2
In series [12] the test system is Candida albicans. Briefly: TIn vitro antifungal activity against 40 strains of Candida albicans at pH 5.8; (range is from 4 to 64). The essentials: as §1
Series [13] addresses Lanosterol 14-alpha demethylase (Candida albicans (strain SC5314 / ATCC MYA-2876) (Yeast), UniProt P10613). Put plainly: Anticandida activity- (MIC90 compound) / (MIC90 bifonazole).
Series [14] deals with Candida. Put plainly: Tested In vitro for antifungal activity against Candida species. at pH 7.2 (percent of resistant species at 256 ug/mL). The essentials:
as §3

Series [15] relates to Candida albicans. Briefly: In vitro antifungal activity against 40 strains of Candida albicans at pH 5.8; value ranges from 256 to >256. The essentials:
as §1

Series [16] relates to Candida albicans. Put plainly: In vitro antifungal activity against Candida albicans (40 strains) at pH 7.2; (percent of resistant species at 256 ug/mL). The method, boiled down: as §4
For series [17], the system named is Candida albicans. Put plainly: In vitro antifungal activity against 40 strains of Candida albicans at pH 5.8 (percent of resistant species at 256 ug/mL). The essentials: as §4
Series [18] deals with Candida albicans. Briefly: In vitro antifungal activity against 40 strains of Candida albicans at pH 7.2; value ranges from 128 to >256. The essentials: as §1
For series [19], the system named is Candida. Briefly: Tested in vitro for antifungal activity against Candida species. at pH 5.8; range is from 1 to 64. The method, boiled down: as §2
Series [20] deals with Candida albicans. Briefly: In vitro antifungal activity against 40 strains of Candida albicans at pH 7.2; minimum inhibitory concentration (range is from 1 to 32). The method, boiled down: as §1
Series [21] has as its system Candida. Briefly: Tested In vitro for antifungal activity against Candida species. at pH 7.2; (range is from 4 to 16). The essentials: as §2
Series [22] concerns Candida albicans. Briefly: In vitro antifungal activity against 40 strains of Candida albicans at pH 5.8; value ranges from 0.5 to 4). The method, boiled down: as §1
In series [23] the test system is Candida albicans. Put plainly: Compound was tested for its anti-candida activity, expressed as ratio of minimum inhibitory concentration.

The structures appear in SMILES notation. In brackets after ≈: the same amount, converted by molar mass.

Lanosterol 14-alpha demethylase, sequence (P10613 whole entry): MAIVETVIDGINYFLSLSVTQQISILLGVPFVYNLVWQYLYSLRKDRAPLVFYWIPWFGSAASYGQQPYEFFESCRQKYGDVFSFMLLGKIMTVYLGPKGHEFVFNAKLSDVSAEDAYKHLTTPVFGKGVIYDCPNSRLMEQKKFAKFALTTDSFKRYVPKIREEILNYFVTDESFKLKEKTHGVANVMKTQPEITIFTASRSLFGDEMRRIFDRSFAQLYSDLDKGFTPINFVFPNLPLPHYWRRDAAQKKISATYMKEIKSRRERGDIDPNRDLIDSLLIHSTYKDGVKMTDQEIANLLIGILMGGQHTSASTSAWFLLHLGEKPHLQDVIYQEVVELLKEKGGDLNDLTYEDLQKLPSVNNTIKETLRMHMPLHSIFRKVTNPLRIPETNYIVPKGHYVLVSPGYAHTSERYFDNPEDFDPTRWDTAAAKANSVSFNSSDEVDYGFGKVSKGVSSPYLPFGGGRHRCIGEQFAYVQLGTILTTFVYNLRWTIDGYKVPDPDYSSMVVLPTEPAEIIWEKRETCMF

With `N#Cc1ccc(-c2c[nH]cc2[C@H](c2ccc(Cl)cc2Cl)n2ccnc2)cc1`, the Range in the series on Candida albicans [1] was 64 µg/mL; in the series with Candida [2], 256 µg/mL; with Candida [11] it was 32 µg/mL; in the series on Candida albicans [12] it was 64 µg/mL. For the same compound, the MIC was found to be 58 mg/L (≈ 147 µM) against Candida [3], 32.4 mg/L (≈ 82.4 µM) with Candida [6], 41.3 mg/L (≈ 105 µM) with Candida albicans [7] and 13.2 mg/L (≈ 33.6 µM) against Candida albicans [8]. Also, the MIC50 against Candida [3] is 64 mg/L (≈ 163 µM); with Candida [6] it was 16 mg/L (≈ 40.7 µM); against Candida albicans [7], 8 mg/L (≈ 20.3 µM); against Candida albicans [8], 8 mg/L (≈ 20.3 µM). The MIC90 with Candida [3] was determined as 256 mg/L (≈ 651 µM); in the series on Candida [6], 64 mg/L (≈ 163 µM); against Candida albicans [7], 32 mg/L (≈ 81.4 µM); with Candida albicans [8] it was 32 mg/L (≈ 81.4 µM). Besides, the Resistance in the series with Candida [4], with Candida [5], in the series with Candida albicans [9] and in the series with Candida albicans [10] was 0% in each case. Further, the Ratio in [13] is reported as 6.3.

On to `CC(C)(C)c1ccc(-c2c[nH]cc2[C@@H](c2ccc(Cl)cc2Cl)n2ccnc2)cc1`, for which the Resistance with Candida [14] amounted to 100%; in the series with Candida [4], 100%; in the series on Candida albicans [16] it was 80%; in the series on Candida albicans [17] it was 97%. The MIC50 with Candida [3], in the series with Candida [6], against Candida albicans [7] and in the series with Candida albicans [8] was over 256 mg/L in each case. Moreover, the MIC90 against Candida [3], with Candida [6], with Candida albicans [7] and in the series on Candida albicans [8] was over 256 mg/L each time. For the same compound, the Range in the series on Candida [3], in the series on Candida albicans [15], in the series on Candida [6] and in the series on Candida albicans [18] was over 256 µg/mL throughout. Besides, the MIC against Candida albicans [7] turned out to be 256 mg/L (≈ 603 µM); against Candida albicans [8], 165 mg/L (≈ 388 µM). Besides, the Ratio in [13] turned out to be 47.

Consider `Cn1cc(-c2ccc(Cl)cc2)c([C@H](c2ccc(Cl)cc2Cl)n2ccnc2)c1`, for which the Range turned out to be 64 µg/mL in the series on Candida [19], 32 µg/mL in the series on Candida albicans [20], 16 µg/mL in the series on Candida [21] and 4 µg/mL with Candida albicans [22]. Further, the MIC in the series on Candida [3] worked out at 4.5 mg/L (≈ 10.8 µM); against Candida [6], 6.1 mg/L (≈ 14.6 µM); in the series with Candida albicans [7], 2.54 mg/L (≈ 6.09 µM); in the series with Candida albicans [8], 5.3 mg/L (≈ 12.7 µM). Besides, the MIC50 against Candida [3] stood at 2 mg/L (≈ 4.8 µM); against Candida [6], 16 mg/L (≈ 38.4 µM); against Candida albicans [7], 0.5 mg/L (≈ 1.2 µM); in the series with Candida albicans [8], 2 mg/L (≈ 4.8 µM). For the same compound, the MIC90 in the series on Candida [3] was determined as 64 mg/L (≈ 154 µM); in the series with Candida [6], 32 mg/L (≈ 76.8 µM); in the series with Candida albicans [7], 2 mg/L (≈ 4.8 µM); against Candida albicans [8], 16 mg/L (≈ 38.4 µM). Moreover, the Resistance in the series with Candida [4], in the series with Candida [5], with Candida albicans [9] and in the series with Candida albicans [10] was 0% throughout. In [13], the Ratio came to 3.

Turning to `c1ccc(-c2ccc([C@@H](c3ccccc3)n3ccnc3)cc2)cc1` [BIFONAZOLE], the MIC90 ratio in the series on Candida albicans [23] came to 1.

In general, MIC refers to the least concentration at which growth counts as inhibited. Higher therefore signals weaker potency. By MIC50 is commonly meant an inhibitory concentration at the 50% level, which refers to growth in some studies and to a panel of isolates in others. The low end stands for greater potency, the high end for weaker potency. As a reminder, the MIC90 is the lowest concentration that inhibits either 90% of growth or 90% of the strains tested, depending on the study.
